Test results from ChEMBL document CHEMBL1125291, “New 8-(trifluoromethyl)-substituted quinolones. The benefits of the 8-fluoro group with reduced phototoxic risk” (1992).
Converted amounts (≈) assume the structure as drawn.

What was measured:
Klebsiella pneumoniae = test: Minimum inhibitory concentration (MIC) against gram negative bacteria Klebsiella pneumoniae MGH-2.; assay type: functional; settings: Klebsiella pneumoniae; read-out: MIC
In short: (§1)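 MICs were determined by standard broth microtitration against 11 Gram-positive and Gram-negative organisms, in µg/mL. Values come from duplicate or triplicate experiments and are accurate to ±50%.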

Staphylococcus aureus [1] = test: Minimum inhibitory concentration (MIC) against gram positive bacteria Staphylococcus aureus UC-76.; assay type: functional; settings: Staphylococcus aureus; read-out: MIC; in short: as §1
Pseudomonas aeruginosa [2] = test: Minimum inhibitory concentration (MIC) against gram negative bacteria Pseudomonas aeruginosa UI-18.; assay type: functional; settings: Pseudomonas aeruginosa; read-out: MIC; in short: as §1
Escherichia coli [3] = test: In vivo efficacy in mouse protection test in Escherichia coli Vogel administered by subcutaneous injection.; assay type: functional; settings: Escherichia coli, sc; read-out: PD50
In short: (§2)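 Acute lethal systemic infections in female Charles River CD-1 mice. A single dose was given at challenge, orally by gavage or by subcutaneous injection. PD50 (median protective dose, mg/kg) was determined.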

Mus musculus [4] = species: Mus musculus; test: Dose required to induce phototoxic reaction in 50% of mice by probit method at different dosage forms.; assay type: functional
Staphylococcus aureus [5] = test: Minimum inhibitory concentration (MIC) against gram positive bacteria Staphylococcus aureus H-228.; assay type: functional; settings: Staphylococcus aureus; read-out: MIC; in short: as §1
Escherichia coli [6] = test: Minimum inhibitory concentration (MIC) against gram negative bacteria Escherichia coli Vogel.; assay type: functional; settings: Escherichia coli; read-out: MIC; in short: as §1
Escherichia coli [7] = test: Minimum inhibitory concentration (MIC) against gram negative bacteria Escherichia coli H-560.; assay type: functional; settings: Escherichia coli; read-out: MIC; in short: as §1
Mus musculus [8] = species: Mus musculus; test: Dose which has no effect to induce phototoxic reaction in 50% of mice by probit method.; assay type: functional
Mus musculus [9] = species: Mus musculus; test: Number of mice which show positive phototoxic reaction in 5 mice; assay type: functional
Escherichia coli [10] = test: In vivo efficacy in mouse protection test in Escherichia coli Vogel dose administered orally by gavage.; assay type: functional; settings: Escherichia coli, po; read-out: PD50; in short: as §2
Streptococcus pneumoniae [11] = test: In vivo efficacy (s.c.) against Streptococcus pneumoniae SV-1 in mouse protection test; assay type: functional; settings: Streptococcus pneumoniae, sc; read-out: PD50; in short: as §2
Enterococcus faecalis = test: Minimum inhibitory concentration (MIC) against gram positive bacteria Streptococcus faecalis MGH-2.; assay type: functional; settings: Enterococcus faecalis; read-out: MIC; in short: as §1
[12] = Minimum inhibitory concentration (MIC) against gram negative bacteria Prot. rettgeri M-1771.; assay type: functional, Providencia rettgeri; settings: Providencia rettgeri; read-out: MIC; in short: as §1
Streptococcus pneumoniae [13] = test: In vivo efficacy (orally) against Streptococcus pneumoniae SV-1 in mouse protection test; assay type: functional; settings: Streptococcus pneumoniae, po; read-out: PD50; in short: as §2
Streptococcus pyogenes [14] = test: Minimum inhibitory concentration (MIC) against gram positive bacteria Streptococcus pyogenes C-203.; assay type: functional; settings: Streptococcus pyogenes; read-out: MIC; in short: as §1
Streptococcus pneumoniae [15] = test: Minimum inhibitory concentration (MIC) against gram positive bacteria Streptococcus pneumoniae SV-1.; assay type: functional; settings: Streptococcus pneumoniae; read-out: MIC; in short: as §1
Enterobacter cloacae = test: Minimum inhibitory concentration (MIC) against gram negative bacteria Enterobacter cloacae MA-2646.; assay type: functional
Mus musculus [16] = species: Mus musculus; test: Days of the first positive reaction in […] mice.; assay type: functional
In short: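 Phototoxic skin reaction test in depilated female CD-1 mice. A single oral dose (gavage) or subcutaneous dose was given, followed 1 h later by 3 h of UVA exposure (320–400 nm). The regimen was repeated for up to 4 consecutive days, with initial doses of 30, 100 and 300 mg/kg. PTD50 was derived by the probit method. The first day of positive reaction and the no-effect dose were taken from the raw data.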

Mus musculus [17] = test: Maximum tolerance dose was measured for phototoxic skin reaction by po administration; assay type: functional
Streptococcus pyogenes [18] = test: In vivo efficacy (orally) against Streptococcus pyogenes C-203 in mouse protection test; assay type: functional; settings: Streptococcus pyogenes, po; read-out: PD50; in short: as §2
Streptococcus pyogenes [19] = test: In vivo efficacy (s.c.) against Streptococcus pyogenes C-203 in mouse protection test; assay type: functional; settings: Streptococcus pyogenes, sc; read-out: PD50; in short: as §2
Pseudomonas aeruginosa [20] = test: In vivo efficacy (s.c.) against Pseudomonas aeruginosa in mouse protection test; assay type: functional; settings: Pseudomonas aeruginosa, sc; read-out: PD50; in short: as §2
Pseudomonas aeruginosa [21] = test: In vivo efficacy (orally) against Pseudomonas aeruginosa in mouse protection test; assay type: functional; settings: Pseudomonas aeruginosa, po; read-out: PD50; in short: as §2

Row | SMILES | MIC (Klebsiella pneumoniae) | MIC (Staphylococcus aureus [1]) | MIC (Pseudomonas aeruginosa [2]) | ED50 (Escherichia coli [3]) | PTD50 (Mus musculus [4]) | MIC (Staphylococcus aureus [5]) | MIC (Escherichia coli [6]) | MIC (Escherichia coli [7]) | No effect dose (Mus musculus [8]) | No. of pos rxns (Mus musculus [9]) | ED50 (Escherichia coli [10]) | ED50 (Streptococcus pneumoniae [11]) | MIC (Enterococcus faecalis) | MIC [12] | ED50 (Streptococcus pneumoniae [13]) | MIC (Streptococcus pyogenes [14]) | MIC (Streptococcus pneumoniae [15]) | MIC (Enterobacter cloacae) | Day of first positve reaction (Mus musculus [16]) | MTD (Mus musculus [17]) | also measured
1 | NC1CCN(c2c(F)cc3c(=O)c(C(=O)O)cn(C4CC4)c3c2F)CC1 | 0.1 µg/mL (≈ 0.275 µM) | 0.025 µg/mL (≈ 0.0688 µM) | 0.8 µg/mL (≈ 2.2 µM) | 1.2 mg/kg | 55 mg/kg | 0.1 µg/mL (≈ 0.275 µM) | 0.1 µg/mL (≈ 0.275 µM) | 0.05 µg/mL (≈ 0.138 µM) | 30 mg/kg | 5 | 3.7 mg/kg | 3.6 mg/kg | 0.2 µg/mL (≈ 0.55 µM) | 0.2 µg/mL (≈ 0.55 µM) | 15 mg/kg | 0.4 µg/mL (≈ 1.1 µM) | 0.4 µg/mL (≈ 1.1 µM) | 0.1 µg/mL (≈ 0.275 µM) | 2 | 100 mg/kg | –
2 | NC1CCN(c2c(F)cc3c(=O)c(C(=O)O)cn(C4CC4)c3c2C(F)(F)F)CC1 | 0.4 µg/mL (≈ 0.968 µM) | 0.05 µg/mL (≈ 0.121 µM) | 3.1 µg/mL (≈ 7.5 µM) | 4.5 mg/kg | >100 mg/kg | 0.1 µg/mL (≈ 0.242 µM) | 0.2 µg/mL (≈ 0.484 µM) | 0.2 µg/mL (≈ 0.484 µM) | 100 mg/kg | 0 | 12.5 mg/kg | – | 0.2 µg/mL (≈ 0.484 µM) | 0.8 µg/mL (≈ 1.94 µM) | – | 0.1 µg/mL (≈ 0.242 µM) | 0.2 µg/mL (≈ 0.484 µM) | 0.2 µg/mL (≈ 0.484 µM) | 0 | 100 mg/kg | –
3 | NC1CCN(c2cc3c(cc2F)c(=O)c(C(=O)O)cn3C2CC2)CC1 | 0.8 µg/mL (≈ 2.32 µM) | 0.2 µg/mL (≈ 0.579 µM) | 3.1 µg/mL (≈ 8.98 µM) | 3.8 mg/kg | >100 mg/kg | 1.6 µg/mL (≈ 4.63 µM) | 0.4 µg/mL (≈ 1.16 µM) | 0.4 µg/mL (≈ 1.16 µM) | 100 mg/kg | 0 | 18 mg/kg | – | 0.8 µg/mL (≈ 2.32 µM) | 1.6 µg/mL (≈ 4.63 µM) | – | 0.4 µg/mL (≈ 1.16 µM) | 0.4 µg/mL (≈ 1.16 µM) | 0.4 µg/mL (≈ 1.16 µM) | 0 | 100 mg/kg | –
4 | CCNCC1CCN(c2cc3c(cc2F)c(=O)c(C(=O)O)cn3C2CC2)C1 (stereo not drawn) | 0.2 µg/mL (≈ 0.536 µM) | 0.013 µg/mL (≈ 0.0348 µM) | 1.6 µg/mL (≈ 4.28 µM) | 2.4 mg/kg | >100 mg/kg | 0.4 µg/mL (≈ 1.07 µM) | 0.2 µg/mL (≈ 0.536 µM) | 0.05 µg/mL (≈ 0.134 µM) | 100 mg/kg | 0 | 35 mg/kg | – | 0.2 µg/mL (≈ 0.536 µM) | 0.8 µg/mL (≈ 2.14 µM) | – | 0.05 µg/mL (≈ 0.134 µM) | 0.2 µg/mL (≈ 0.536 µM) | 0.4 µg/mL (≈ 1.07 µM) | 0 | 100 mg/kg | ED50 (Streptococcus pyogenes [18]): 46 mg/kg; ED50 (Streptococcus pyogenes [19]): 4.5 mg/kg
5 | CCNCC1CCN(c2c(F)cc3c(=O)c(C(=O)O)cn(C4CC4)c3c2F)C1 (stereo not drawn) [PD-117558] | 0.2 µg/mL (≈ 0.511 µM) | 0.006 µg/mL (≈ 0.0153 µM) | 0.4 µg/mL (≈ 1.02 µM) | 1 mg/kg | <30 mg/kg | 0.05 µg/mL (≈ 0.128 µM) | 0.05 µg/mL (≈ 0.128 µM) | 0.013 µg/mL (≈ 0.0332 µM) | 30 mg/kg | 5 | 4.2 mg/kg | 1.9 mg/kg | 0.025 µg/mL (≈ 0.0639 µM) | 0.4 µg/mL (≈ 1.02 µM) | 3.3 mg/kg | – | 0.025 µg/mL (≈ 0.0639 µM) | 0.1 µg/mL (≈ 0.255 µM) | 1 | 30 mg/kg | ED50 (Streptococcus pyogenes [18]): 1.8 mg/kg; ED50 (Streptococcus pyogenes [19]): 0.5 mg/kg; ED50 (Pseudomonas aeruginosa [20]): 40 mg/kg; ED50 (Pseudomonas aeruginosa [21]): 59 mg/kg
6 | C[C@@H]1CN(c2c(F)cc3c(=O)c(C(=O)O)cn(C4CC4)c3c2F)CCN1 | 0.025 µg/mL (≈ 0.0688 µM) | 0.1 µg/mL (≈ 0.275 µM) | 0.4 µg/mL (≈ 1.1 µM) | 0.2 mg/kg | 43 mg/kg | 0.2 µg/mL (≈ 0.55 µM) | 0.025 µg/mL (≈ 0.0688 µM) | 0.1 µg/mL (≈ 0.275 µM) | <30 mg/kg | 1 | 0.7 mg/kg | – | 0.4 µg/mL (≈ 1.1 µM) | 0.1 µg/mL (≈ 0.275 µM) | – | 0.2 µg/mL (≈ 0.55 µM) | 0.4 µg/mL (≈ 1.1 µM) | 0.025 µg/mL (≈ 0.0688 µM) | 4 | 30 mg/kg | ED50 (Streptococcus pyogenes [18]): 14 mg/kg; ED50 (Streptococcus pyogenes [19]): 7.2 mg/kg
7 | CC1(CN)CCN(c2c(F)cc3c(=O)c(C(=O)O)cn(C4CC4)c3c2F)C1 (stereo not drawn) | 0.025 µg/mL (≈ 0.0662 µM) | – | 0.4 µg/mL (≈ 1.06 µM) | 3 mg/kg | <30 mg/kg | 0.013 µg/mL (≈ 0.0344 µM) | 0.013 µg/mL (≈ 0.0344 µM) | 0.006 µg/mL (≈ 0.0159 µM) | <30 mg/kg | 5 | 1.8 mg/kg | 0.3 mg/kg | 0.006 µg/mL (≈ 0.0159 µM) | 0.05 µg/mL (≈ 0.132 µM) | 1.2 mg/kg | 0.003 µg/mL (≈ 0.00795 µM) | 0.003 µg/mL (≈ 0.00795 µM) | 0.013 µg/mL (≈ 0.0344 µM) | 1 | 30 mg/kg | –
